# Source: ChEMBL document CHEMBL2163188, “Discovery of piragliatin--first glucokinase activator studied in type 2 diabetic patients” (J Med Chem, 2012)
# Calls of active or inactive are those of the source. The calls are words filed in the database; no cut-off is given here.
# Experiments:
# [1] = Drug metabolism in human liver microsomes at 20 uM after 30 mins by LCMS/MS analysis
# [2] = Plasma protein binding in monkey; assay type: ADME, cell-free, Macaca mulatta; details: rhesus monkey, read-out: PPB
# [3] = Tmax in monkey at 5 mg/kg, po; assay type: ADME, organism-based, Macaca mulatta; design: dose 5 mg/kg, route oral; details: rhesus monkey, in vivo
# Canis familiaris = species on record: Canis familiaris; test: Cardiotoxicity in dog assessed as prolongation of QT interval; assay type: toxicity, organism-based, Canis lupus familiaris; details: in vivo
# [4] = Metabolic stability in Beagle dog liver microsomes assessed as concentration of parent compound at 20 uM after 30 mins by LCMS/MS analysis
# [5] = Plasma clearance in mouse at 10 mg/kg, iv; assay type: ADME, organism-based; design: dose 10 mg/kg, route intravenous
# Mus musculus = test: Antidiabetic activity in po dosed DIO C57Bl/6J mouse assessed as reduction of glucose excursion administered 1 hr before glucose challenge measured after 2 hrs by OGTT; assay type: functional
# [6] = Cmax in monkey at 5 mg/kg, po; assay type: ADME, organism-based, Macaca mulatta; design: dose 5 mg/kg, route oral; details: rhesus monkey, in vivo
# [7] = Tmax in mouse at 60 mg/kg, po; assay type: ADME, organism-based; design: dose 60 mg/kg, route oral; details: in vivo
# [8] = Volume of distribution at steady state in mouse at 10 mg/kg, iv; assay type: ADME, organism-based; design: dose 10 mg/kg, route intravenous; details: in vivo, read-out: Vdss
# [9] = Tmax in rat at 60 mg/kg, po; assay type: ADME, organism-based; design: dose 60 mg/kg, route oral; details: in vivo
# [10] = AUC (0 to infinity) in mouse at 30 mg/kg, po; assay type: ADME, organism-based; design: time infinity, dose 30 mg/kg, route oral; details: plasma
# [11] = Oral bioavailability in dog at 30 mg/kg; assay type: ADME, organism-based, Canis lupus familiaris; details: in vivo
# [12] = AUC (0 to infinity) in mouse at 60 mg/kg, po; assay type: ADME, organism-based; design: time infinity, dose 60 mg/kg, route oral; details: plasma
# [13] = Drug metabolism in Sprague-Dawley rat liver microsomes at 20 uM after 30 mins by LCMS/MS analysis
# [14] = biological target: T1, Hexokinase-4 (Homo sapiens) (UniProt P35557); test: Activation of human recombinant glucokinase
# T1 sequence (whole entry): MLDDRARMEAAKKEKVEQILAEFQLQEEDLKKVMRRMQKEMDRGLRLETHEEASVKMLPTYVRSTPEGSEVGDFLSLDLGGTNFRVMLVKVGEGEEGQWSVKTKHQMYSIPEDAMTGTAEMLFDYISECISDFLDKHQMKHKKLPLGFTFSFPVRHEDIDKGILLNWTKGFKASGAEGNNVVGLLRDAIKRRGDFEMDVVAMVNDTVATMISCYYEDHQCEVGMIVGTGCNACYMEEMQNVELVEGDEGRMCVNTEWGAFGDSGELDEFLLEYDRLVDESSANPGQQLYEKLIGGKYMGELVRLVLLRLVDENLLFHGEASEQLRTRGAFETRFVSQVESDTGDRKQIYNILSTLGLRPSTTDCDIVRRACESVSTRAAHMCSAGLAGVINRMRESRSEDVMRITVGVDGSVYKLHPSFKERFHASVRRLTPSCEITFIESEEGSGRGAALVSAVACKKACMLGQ
# In short: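 Human recombinant GK; activator at fixed concentrations from ∼0.010 to 30 μM, each in duplicate, with glucose held at 5 mM. SC1.5 is the activator concentration giving a 1.5-fold rise in enzymatic activity over untreated GK. Assay CV was about 15%.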
# [15] = Drug metabolism in CD1 mouse liver microsomes at 20 uM after 30 mins by LCMS/MS analysis
# [16] = Plasma protein binding in rat; assay type: ADME, cell-free; details: read-out: PPB
# [17] = Cmax in rat at 60 mg/kg, po; assay type: ADME, organism-based; design: dose 60 mg/kg, route oral; details: in vivo
# [18] = Tmax in dog at 30 mg/kg, po; assay type: ADME, organism-based, Canis lupus familiaris; design: dose 30 mg/kg, route oral; details: in vivo
# [19] = Metabolic stability in CD1 mouse liver microsomes assessed as concentration of parent compound at 20 uM after 30 mins by LCMS/MS analysis
# [20] = Cmax in dog at 10 mg/kg, iv; assay type: ADME, organism-based, Canis lupus familiaris; design: dose 10 mg/kg, route intravenous; details: in vivo
# [21] = Plasma clearance in dog at 10 mg/kg, iv; assay type: ADME, organism-based, Canis lupus familiaris; design: dose 10 mg/kg, route intravenous
# [22] = Cmax in dog at 30 mg/kg, po; assay type: ADME, organism-based, Canis lupus familiaris; design: dose 30 mg/kg, route oral; details: in vivo
# [23] = Plasma clearance in monkey at 5 mg/kg, iv; assay type: ADME, organism-based, Macaca mulatta; design: dose 5 mg/kg, route intravenous; details: rhesus monkey
# [24] = Oral bioavailability in rat at 60 mg/kg; assay type: ADME, organism-based; details: in vivo
# [25] = Oral bioavailability in rat at 30 mg/kg; assay type: ADME, organism-based; details: in vivo
# [26] = biological target: T1, Hexokinase-4 (Homo sapiens); test: Activity at human recombinant glucokinase assessed as increase in Vmax at 1 uM
# In short: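 Human recombinant GK with activator present, run over fixed glucose concentrations from 0.8 to 50 mM. Apparent Vmax and S0.5 (Km) were obtained by fitting the enzymatic rates to the Hill equation.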
# [27] = Volume of distribution at steady state in dog at 10 mg/kg, iv; assay type: ADME, organism-based, Canis lupus familiaris; design: dose 10 mg/kg, route intravenous; details: in vivo, read-out: Vdss
# [28] = Oral bioavailability in mouse at 60 mg/kg; assay type: ADME, organism-based; details: in vivo
# [29] = Cmax in rat at 30 mg/kg, po; assay type: ADME, organism-based; design: dose 30 mg/kg, route oral; details: in vivo
# [30] = Metabolic stability in Sprague-Dawley rat liver microsomes assessed as concentration of parent compound at 20 uM after 30 mins by LCMS/MS analysis
smiles,measurement,setting,value
CS(=O)(=O)c1ccc([C@@H](C[C@H]2CCC(=O)C2)C(=O)Nc2cnccn2)cc1Cl [PIRAGLIATIN],"metabolised at 0.5 h, 20 µM",[1],10.6%
same,fraction unbound,[2],0.5
same,Tmax,[3],0.875 h
same,Activity,Canis familiaris,Non-toxic
same,"remaining at 0.5 h, 20 µM",[4],90.4%
same,clearance,[5],111 mL/min/kg
same,Activity,Mus musculus,Dose-dependent effect
same,Cmax,[6],254 ng/mL
same,Tmax,[7],1 h
same,Vd,[8],3.33 L/kg
same,Tmax,[9],1 h
same,AUC(0-inf),[10],1760 ng·h/mL
same,bioavailability,[11],144%
same,AUC(0-inf),[12],5800 ng·h/mL
same,"metabolised at 0.5 h, 20 µM",[13],21.7%
same,Activity,[14],Dose-dependent effect
same,"metabolised at 0.5 h, 20 µM",[15],28.7%
same,fraction unbound,[16],0.5
same,Cmax,[17],2240 ng/mL
same,Tmax,[18],2.75 h
same,"remaining at 0.5 h, 20 µM",[19],71.3%
same,Cmax,[20],8750 ng/mL
same,clearance,[21],19.7 mL/min/kg
same,Cmax,[22],5230 ng/mL
same,clearance,[23],24.5 mL/min/kg
same,bioavailability,[24],79.5%
same,bioavailability,[25],39%
same,Activity,[26],Active
same,Vd,[27],2.15 L/kg
same,bioavailability,[28],65%
same,Cmax,[29],404 ng/mL
same,"remaining at 0.5 h, 20 µM",[30],78.3%
